Data taken from ChEMBL document CHEMBL3797075 (Bioorg Med Chem, 2016).
Calls of active or inactive are those of the source. The rule behind the calls is not given here.

Experiments:
[1] = biological target: T1, Steryl-sulfatase (Homo sapiens) (UniProt P08842); experiment: Inhibition of steroid sulfatase (unknown origin) at 10 uM
T1 sequence (whole entry): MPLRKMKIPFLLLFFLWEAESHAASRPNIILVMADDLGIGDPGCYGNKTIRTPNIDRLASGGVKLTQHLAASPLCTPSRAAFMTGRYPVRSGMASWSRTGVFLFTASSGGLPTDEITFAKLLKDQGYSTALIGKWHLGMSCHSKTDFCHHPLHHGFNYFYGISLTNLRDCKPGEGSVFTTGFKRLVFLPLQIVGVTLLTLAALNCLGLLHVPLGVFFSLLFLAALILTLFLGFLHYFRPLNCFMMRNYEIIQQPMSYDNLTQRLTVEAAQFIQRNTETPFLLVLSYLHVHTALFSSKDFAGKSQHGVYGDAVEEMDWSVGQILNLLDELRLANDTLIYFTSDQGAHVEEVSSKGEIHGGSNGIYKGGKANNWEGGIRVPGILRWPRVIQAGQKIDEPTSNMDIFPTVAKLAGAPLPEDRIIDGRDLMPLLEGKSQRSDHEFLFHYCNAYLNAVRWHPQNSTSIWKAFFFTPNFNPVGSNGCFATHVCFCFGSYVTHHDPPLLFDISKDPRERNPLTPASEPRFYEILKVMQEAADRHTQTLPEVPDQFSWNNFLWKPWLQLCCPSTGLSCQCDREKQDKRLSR
In short: (§1)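 STS source was lysate of human JEG-3 choriocarcinoma cells at 125 µg protein/mL. Substrate was [³H]E₁S adjusted to 20 µM with unlabelled E₁S. Inhibitor was added at a single 10 µM or at 0.5–20 µM, incubated for 1 h. Product was extracted into toluene, with [4-¹⁴C]E₁ correcting for losses. Values are % inhibition, triplicate mean.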

[2] = biological target: T1, Steryl-sulfatase (Homo sapiens); experiment: (§2) Inhibition of steroid sulfatase in human JEG-3 cells assessed as […]Estrone formation using [3H]E1S as substrate; type: cell-based
In short: (§3)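 Intact JEG-3 monolayers were incubated for 20 h at 37 °C in serum-free EMEM with [³H]E₁S (5 pmol, 60 Ci/mmol), with or without inhibitor. Estrone was separated from E₁S by toluene partition, with [¹⁴C]estrone correcting for recovery. Counts were read by scintillation, and hydrolysed E₁S mass was derived from ³H counts and substrate specific activity. Values are triplicate means.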

Steryl-sulfatase = biological target: T2, Steryl-sulfatase (Homo sapiens, UniProt P08842); experiment: as §2; type: cell-based; in short: as §3
T2 sequence (P08842 whole entry): T1 sequence (whole entry)

[3] = biological target: T1, Steryl-sulfatase (Homo sapiens); experiment: Inhibition of steroid sulfatase in human JEG-3 cells assessed as […]Estrone formation using [3H]E1S as substrate at 10 uM; type: cell-based; in short: as §3
[4] = biological target: T1, Steryl-sulfatase (Homo sapiens); experiment: Inhibition of steroid sulfatase (unknown origin) at 20 uM; in short: as §1
[5] = biological target: T1, Steryl-sulfatase (Homo sapiens); experiment: Inhibition of steroid sulfatase (unknown origin); in short: as §1
[6] = biological target: T1, Steryl-sulfatase (Homo sapiens); experiment: Inhibition of steroid sulfatase in human JEG-3 cells assessed as […]Estrone formation using [3H]E1S as substrate at 20 uM; type: cell-based; in short: as §3

Compound	inhibition [1]	also measured
Cc1ccc(S(=O)(=O)Oc2ccc(NC(=O)C3CCCC3)cc2)cc1	Active	
CNS(=O)(=O)Oc1ccc(NC(=O)C2CCCCC2)cc1	Active	
CN(C)S(=O)(=O)Oc1ccc(NC(=O)C2CCCCC2)cc1	Active	
CCS(=O)(=O)Oc1ccc(NC(=O)C2CCCCC2)cc1	Active	
CNS(=O)(=O)Oc1ccc(NC(=O)C2CCCC2)cc1	Active	
Cc1ccc(S(=O)(=O)Oc2ccc(NC(=O)C3CCCCC3)cc2)cc1	Active	
NS(=O)(=O)Oc1ccc(NC(=O)C2CCCCC2)cc1	55.7%	inhibition [2]: Dose-dependent effect; IC50 (Steryl-sulfatase): 421 nM; inhibition [3]: 86.1%; inhibition [4]: 72%; inhibition [5]: Dose-dependent effect; inhibition [6]: 93.9%
